We go through twelve compounds from ChEMBL document CHEMBL4024803, “New Steroidal 4-Aminoquinolines Antagonize Botulinum Neurotoxin Serotype A in Mouse Embryonic Stem Cell Derived Motor Neurons in Postintoxication Model” (J Med Chem, 2018).

Series [1] deals with T1, Botulinum neurotoxin type A (Clostridium botulinum, UniProt P0DPI0). The experiment in a line: (§1) Inhibition of Clostridium botulinum BoNT/A holotoxin-mediated SNAP-25 cleavage in mouse HBG3 cell-derived motor neurons preincubated for 30 mins followed by intoxication measured after 4 hrs by Western blot method. On the technique in general: Immunoblotting shows a protein as a band on a membrane.

In series [2] the target is Botulinum neurotoxin type A (Clostridium botulinum) (UniProt P0DPI0). The description is as §1.
Series [3] has the same target. The experiment in a line: Inhibition of Clostridium botulinum BoNT/A holotoxin-mediated SNAP-25 cleavage in mouse HBG3 cell-derived motor neurons assessed as full length of SNAP-25 at 20 uM treated at 60 mins post intoxication by Western blot method relative to control. Also noted: scale not given: the % may be the effect or the level left.
Series [4] shares this target. The experiment in a line: Inhibition of Clostridium botulinum BoNT/A holotoxin-mediated SNAP-25 cleavage in mouse HBG3 cell-derived motor neurons assessed as full length of SNAP-25 at 20 uM preincubated for 30 mins followed by intoxication measured after 4 hrs by Western blot method relative to control. Further details: scale not given: the % may be the effect or the level left.

Series [5] shares this target. The experiment in a line: Inhibition of Clostridium botulinum BoNT/A light chain at 20 uM using P39 as substrate preincubated for 10 mins followed by substrate addition measured after 10 mins by HPLC method relative to control. In outline:
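Purified BoNT/A light chain (20 nM) with 0.2 mg/mL BSA in 50 mM HEPES pH 7.4, preincubated with compound for 10 min at room temperature. Cleavage fragments were separated by reversed-phase HPLC (214/280 nm). Percent inhibition was taken from fragment peak areas with vs without compound. Mean of three experiments.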

For series [6] the target is unchanged. The experiment in a line: Inhibition of Clostridium botulinum BoNT/A holotoxin-mediated SNAP-25 cleavage in mouse HBG3 cell-derived motor neurons assessed as full length of SNAP-25 at 20 uM treated at 30 mins post intoxication by Western blot method relative to control. Further details: scale not given: the % may be the effect or the level left.
The target is the same in series [7]. The experiment in a line: Inhibition of Clostridium botulinum BoNT/A holotoxin-mediated SNAP-25 cleavage in mouse HBG3 cell-derived motor neurons assessed as full length of SNAP-25 at 10 uM preincubated for 30 mins followed by intoxication measured after 4 hrs by Western blot method relative to control. Further details: scale not given: the % may be the effect or the level left.

In series [8] the target is T1, Botulinum neurotoxin type A. The series can be described thus: (§2) Inhibition of Clostridium botulinum BoNT/A light chain using P39 as substrate preincubated for 10 mins followed by substrate addition measured after 10 mins by HPLC method.
Series [9] concerns the target Botulinum neurotoxin type A (Clostridium botulinum) (UniProt P0DPI0). Described as §2.
Series [10] in a line: Distribution co-efficient, log D of the compound at pH 1 by reversed-phase thin-layer chromatographic method. The class given is physicochemical. Particulars: buffer. Put shortly:
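Reversed-phase thin-layer chromatography at pH 1, mobile phase MeOH/HCl (70/30).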

Series [11] in a line: Distribution co-efficient, log D of the compound at pH 10 by reversed-phase thin-layer chromatographic method. It counts as physicochemical. Conditions: buffer. Put shortly:
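Reversed-phase thin-layer chromatography at pH 10, mobile phase acetone/NH3/H2O (85/5/10).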

Series [12] concerns Mus musculus. The series can be described thus: Toxicity in mouse assessed as effect on appearance at 160 mg/kg, po administered for 3 days measured 2 times a day for 30 days. It counts as organism-based. Conditions: in vivo, 720 h. Put shortly: (§3)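 Groups of five healthy mice were dosed per os for three consecutive days, suspended in 0.5% hydroxyethylcellulose–0.1% Tween 80. Behaviour and appearance were monitored twice daily for 30 days, with survival assessed at 30 days. Non-toxic was defined as all 5 surviving with normal appearance and behaviour.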

For series [13], the system named is Mus musculus. The experiment in a line: Toxicity in mouse assessed as effect on behavior at 160 mg/kg, po administered for 3 days measured 2 times a day for 30 days. It counts as organism-based. Conditions: in vivo, 720 h. Put shortly:
as §3

Series [14] deals with Mus musculus. The series can be described thus: Toxicity in mouse assessed as effect on survival at 160 mg/kg, po administered for 3 days measured after 30 days. The class given is organism-based. Conditions: in vivo, 720 h. Put shortly:
as §3

Series [15] relates to Mus musculus. The experiment in a line: In vivo inhibition of Clostridium botulinum BoNT/A in CD1 mouse assessed as mouse survival at 1 mg/kg, ip administered 3 hrs post intoxication measured over 24 hrs relative to control. The class given is functional.
The target in series [16] is Botulinum neurotoxin type A (Clostridium botulinum) (UniProt P0DPI0). The series can be described thus: Inhibition of Clostridium botulinum BoNT/A holotoxin-mediated SNAP-25 cleavage in mouse HBG3 cell-derived motor neurons assessed as full length of SNAP-25 at 64 uM treated at 30 mins post intoxication by Western blot method relative to control. Also noted: scale not given: the % may be the effect or the level left.

Series [17] has the same target. The experiment in a line: Inhibition of Clostridium botulinum BoNT/A holotoxin-mediated SNAP-25 cleavage in mouse HBG3 cell-derived motor neurons assessed as full length of SNAP-25 at 16 uM treated at 30 mins post intoxication by Western blot method relative to control. Further details: scale not given: the % may be the effect or the level left.
The target is the same in series [18]. The experiment in a line: Inhibition of Clostridium botulinum BoNT/A holotoxin-mediated SNAP-25 cleavage in mouse HBG3 cell-derived motor neurons assessed as full length of SNAP-25 at 8 uM preincubated for 30 mins followed by intoxication measured after 4 hrs by Western blot method relative to control. Further details: scale not given: the % may be the effect or the level left.

Series [19] has the same target. The experiment in a line: Inhibition of Clostridium botulinum BoNT/A holotoxin-mediated SNAP-25 cleavage in mouse HBG3 cell-derived motor neurons assessed as full length of SNAP-25 at 16 uM preincubated for 30 mins followed by intoxication measured after 4 hrs by Western blot method relative to control. Also noted: scale not given: the % may be the effect or the level left.

Usually IC50 stands for the midpoint of a concentration-inhibition curve. Usually inhibition stands for the share of the control response that was lost under treatment. A word on the chromatographic logD: it is a lipophilicity value derived from retention on a column. In the case of `CC(=O)O[C@H]1C[C@H]2[C@@H]([C@H](OC(C)=O)C[C@@H]3C[C@H](N)CC[C@@]32C)[C@@H]2CC[C@H]([C@H](C)CCCNCCCCNc3ccnc4ccccc34)[C@@]12C`, the figures for the concentration for half-maximal inhibition (IC50) in series [1] and in series [8] were 10 to 20 µM and 5.7 µM, respectively. Besides, the results for the inhibition entry in [2], in [5] and in series [9] were “Dose-dependent effect”, 80% and “Dose-dependent effect”, respectively. The Activity in series [3] is 49%; in [4] it was 67%; in [6] it was 48%; in series [7], 28%. This compound gave a chromatographic logD in series [10] of 2.14.

Take `CN(CCCNc1ccnc2cc(Cl)ccc12)CC12CC3CC(CC(C3)C1)C2`: the inhibition entry was “Dose-dependent effect” in [2], 71% in series [5] and “Dose-dependent effect” in series [9]. The Activity in series [3] stood at 39%; in series [4] it was 56%; in [6] it was 46%; in [7], 51%. The compound also gave a chromatographic logD in series [11] of 3.24. 8.8 µM corresponded to half-maximal inhibition in [8] (IC50).

Take `CC(CCN(C)CC12CC3CC(CC(C3)C1)C2)Nc1ccnc2cc(Cl)ccc12` (stereo not drawn): the concentration for half-maximal inhibition (IC50) was under 10 µM in series [1] and 11.7 µM in series [8]. Besides, the figures for the inhibition result in series [2], in series [5] and in [9] were “Dose-dependent effect”, 67% and “Dose-dependent effect”, respectively. The Activity in series [3] worked out at 16%; in [4], 72%; in [6] it was 15%; in series [7], 63%. In [11], the chromatographic logD was determined as 3.47.

As to `CC(=O)O[C@H]1C[C@H]2[C@@H]([C@H](OC(C)=O)C[C@@H]3C[C@H](N)CC[C@@]32C)[C@@H]2CC[C@H]([C@H](C)CCCNCCCC(C)Nc3ccnc4ccccc34)[C@@]12C` (mixture of isomers), the inhibition entry was “Dose-dependent effect” in [2], 71% in series [5] and “Dose-dependent effect” in series [9]. Besides, the Activity turned out to be 22% in [3], 69% in series [4], 38% in series [6] and 67% in series [7]. Further, half-maximal inhibition in [8] (IC50) was put at 2.7 µM. The chromatographic logD in series [10] was 2.28.

As for `CC(CCCNc1ccnc2ccccc12)NCc1ccc(-c2csc3ccc(F)cc23)cc1` (stereo not drawn), the half-maximal inhibitory concentration (IC50) in series [1] is 10 to 20 µM; in series [8] it was 7.4 µM. Besides, the inhibition entry is “Dose-dependent effect” in [2], 75% in [5] and “Dose-dependent effect” in series [9]. For the same compound, the Activity in [3] is 17%; in the series on Mus musculus [12], “Non-Toxic”; in [4], 68%; in the series with Mus musculus [13], “Non-Toxic”; with Mus musculus [14] it was “Non-Toxic”; in [6] it was 16%. In addition, the Activity in series [7] came out at 58%. Besides, the chromatographic logD in series [11] was determined as 3.85.

`O=C(N/N=C/c1cc(O)c(O)cc1O)c1cc2ccccc2cc1O`: the survival at 1 mg/kg with Mus musculus [15] is 30%.

With `CC(=O)O[C@H]1C[C@H]2[C@@H]([C@H](OC(C)=O)C[C@@H]3C[C@H](N)CC[C@@]32C)[C@@H]2CC[C@H]([C@H](C)CCCNC(C)CCCNc3ccnc4ccccc34)[C@@]12C` (mixture of isomers), the inhibition result in series [2] is “Dose-dependent effect”; in series [5], 75%; in series [9], “Dose-dependent effect”. Also, the Activity in series [3] is 22%; in [4], 87%; in series [6], 50%; in series [7], 86%. Moreover, in series [8], it took 3 µM to reach half-maximal inhibition (IC50). Moreover, in series [10], the chromatographic logD was determined as 2.21.

For `CC(=O)O[C@H]1C[C@H]2[C@@H]([C@H](OC(C)=O)C[C@@H]3C[C@H](NCCCCCCNc4ccnc5cc(Cl)ccc45)CC[C@@]32C)[C@@H]2CC[C@H]([C@H](C)CCCNCCCCCCNc3ccnc4cc(Cl)ccc34)[C@@]12C`, the inhibition result in series [2] is “Dose-dependent effect”; in [5] it was 90%; in [9] it was “Dose-dependent effect”. Besides, the Activity in [3] turned out to be 20%; in series [4], 84%; in series [6], 36%; in series [7], 70%. For the same compound, in [8], it took 12.4 µM to reach half-maximal inhibition (IC50).

In series [1], `C[C@H](CCCNCCCCNc1ccnc2cc(Cl)ccc12)[C@H]1CC[C@H]2[C@@H]3[C@H](O)C[C@@H]4C[C@H](N)CC[C@]4(C)[C@H]3C[C@H](O)[C@]12C` displayed a concentration for half-maximal inhibition (IC50) of 8 to 16 µM. Moreover, the figures for the inhibition result in [2] and in series [5] were “Dose-dependent effect” and 48%, respectively. Also, the Activity came out at 69% in series [16]; 49% in series [17]; 58% in [18]; 46% in series [7]; 58% in [19]. Moreover, in series [10], the chromatographic logD was 2.97.

Take `CN(CCCCCCCCNc1ccnc2ccccc12)Cc1ccc(-c2ccc(-c3ccc(C#N)cc3)s2)cc1`: in [1], the IC50 lay within 5 to 10 µM. Besides, the inhibition entry in [2] was “Dose-dependent effect”; in series [5], 35%. The Activity in [3] was 22%; in the series on Mus musculus [12], “Non-Toxic”; in series [4], 60%; in the series on Mus musculus [13], “Non-Toxic”; in the series with Mus musculus [14], “Non-Toxic”; in series [6], 34%. Besides, in series [7], the Activity was found to be 54%. This compound also displayed a chromatographic logD in series [10] of 3.33.

On to `N#Cc1ccc(-c2ccc(-c3ccc(CNCCCCCCCCNc4ccnc5ccccc45)cc3)s2)cc1`, for which the results for the 50% inhibitory concentration (IC50) in series [1] and in series [8] were 10 to 20 µM and 6.8 µM, respectively. Further, the inhibition result was “Dose-dependent effect” in series [2], 77% in [5] and “Dose-dependent effect” in [9]. The Activity was 19% in series [3]; “Non-Toxic” with Mus musculus [12]; 70% in series [4]; “Non-Toxic” in the series with Mus musculus [13]; “Non-Toxic” with Mus musculus [14]; 20% in series [6]. For the same compound, the Activity in [7] was 31%. The chromatographic logD in series [10] was determined as 3.42.

As to `CC(CCCN(C)Cc1ccc(-c2csc3ccc(C#N)cc23)cc1)Nc1ccnc2ccccc12` (stereo not drawn), the half-maximal inhibitory concentration (IC50) in series [1] is 10 to 20 µM. Further, the figures for the inhibition entry in series [2] and in series [5] were “Dose-dependent effect” and 27%, respectively. The results for the Activity in series [4] and in series [7] were 64% and 59%, respectively. This compound showed a chromatographic logD in [11] of 3.42.
